# FLuc inh counter: firefly luciferase enzyme inhibitors, primary screen, artefact control for luciferase-based inhibitor screens, biochemical, luminescence, ATPLite | Luciferin 4-monooxygenase (Photinus pyralis), P08659 | 10 min | hit rate 1.5% among 200,000 | inhibition, % at 10 µM;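 active = inhibition above about 50% when tested at 10 µM, limit read from the data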
# Target sequence (P08659 whole entry, looked up): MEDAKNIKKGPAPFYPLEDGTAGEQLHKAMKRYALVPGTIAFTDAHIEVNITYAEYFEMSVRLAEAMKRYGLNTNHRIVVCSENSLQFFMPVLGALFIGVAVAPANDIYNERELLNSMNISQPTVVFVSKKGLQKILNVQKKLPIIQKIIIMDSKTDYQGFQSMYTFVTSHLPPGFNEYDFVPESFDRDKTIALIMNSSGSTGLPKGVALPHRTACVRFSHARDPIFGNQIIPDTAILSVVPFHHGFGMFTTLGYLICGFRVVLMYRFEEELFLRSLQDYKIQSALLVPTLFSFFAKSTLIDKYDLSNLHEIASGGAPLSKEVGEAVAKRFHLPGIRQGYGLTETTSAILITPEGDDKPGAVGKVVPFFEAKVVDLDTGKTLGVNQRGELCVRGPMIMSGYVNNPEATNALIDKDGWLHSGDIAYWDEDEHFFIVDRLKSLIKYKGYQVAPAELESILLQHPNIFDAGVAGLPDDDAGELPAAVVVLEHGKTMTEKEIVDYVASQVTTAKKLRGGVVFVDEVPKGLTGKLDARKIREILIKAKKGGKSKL
# STAT3 blocker: IL-6 driven STAT3 reporter inhibitors, primary screen, U3A cells, luciferase, luminescence, MLSCN library. IL-6 STAT3-luciferase reporter; host cell line lacks STAT1. inhibition, % at 5.5 µM. hit rate 0.89% among 190,000. AID 862, 2007;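 active = inhibition above the mean inhibition across all screened compounds plus 3 SD, cut at about 44% in these data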
# STAT3 act: IL-6 driven STAT3 reporter potentiators, primary screen, U3A cells, luciferase, luminescence, MLSCN library; AID 871, 2007; hit rate 0.91% among 190,000; IL-6 STAT3-luciferase reporter; 100% = signal with IL-6 EC80 alone; activation (% of control), % at 5.6 µM;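 active = activation above the screen-wide mean of compound activation plus 3 SD, cut at about 130% in these data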
#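 Material: STAT3-luciferase reporter U3A cells. Controls: IL-6-treated wells, 100% activation. Read-out: % activation versus median of IL-6-stimulated wells. Probe or stimulus: IL-6 stimulus at 33 ng/mL final. Timing: compound 1 h, then IL-6 6 h at 37 °C. Signal: reporter luminescence signal.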
# STAT1 act: STAT1 signaling activators, primary screen, cell-based, HTS, luciferase reporter; NIH 3T3 STAT1-luciferase reporter, IFN-gamma, luminescence; 100% = IFN-gamma alone, no compound; AID 932, 2007; hit rate 2.6% among 200,000; activation (% of control), % at 5.5 µM;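 active = activation above the screen-wide mean activation plus 3 SD, cut at about 130% in these data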
# FLuc stim CS: FLuc activators, initial screening, artefact control for FLuc-dependent activation tests, biochemical, ATPlite luminescence; Luciferin 4-monooxygenase (Photinus pyralis), P08659; 200,000 tested, under 10 active; ATPlite luciferase biochemical, 10 min; 0 = ATP-free wells, 1 = DMSO control; activation factor at 10 µM;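 active = luciferase activation factor, scaled between plate controls, of at least 2 with compound at 10 µM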
#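 System: cell-free luciferase reagent; medium: PBS as buffer for the ATP substrate; doses: test compounds dosed from 2 mM stocks in 100% DMSO; incubation: 10 min, room temperature; measured by: luminescence from luciferase reaction; read-out: luciferase activation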
# STAT1 inh: STAT1 signaling inhibitors, primary screen, cell-based, HTS, luciferase reporter; NIH 3T3 STAT1-luciferase reporter, IFN-gamma, luminescence; inhibition, % at 5.5 µM; hit rate 0.35% among 200,000;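 active = inhibition above a set limit, the mean inhibition across all tested compounds plus 3 SD, cut at about 34% in these data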
# STAT1 activ conf: STAT1 signaling activators, confirmation, cell-based, HTS, luciferase reporter. shares compounds with STAT1 act. NIH 3T3 STAT1-luciferase reporter, IFN-gamma potentiation, luminescence; 100% = IFN-gamma EC80 alone, no compound. activation (% of control), % at 5.7 µM. hit rate 97% among 1,200. AID 1262, 2008;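 active = activation above a set limit carried over from the earlier primary STAT1 screen, cut at about 140% in these data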
# NFkB act: NF-kB reporter activators, TNF-alpha stimulated, counter-screen for STAT1 activator project, cell-based, HEK293T, luciferase luminescence; activation (% of control), % at 5.7 µM; 100% = TNF-alpha with vehicle only; hit rate 43% among 1,200; shares compounds with STAT1 act;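 active = activation above the mean of solvent-only control wells plus 3 SD, set per campaign, cut at about 130% in these data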;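 note: TNF-alpha given at a submaximal dose yielding about 80% of full reporter signal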
# STAT3 act STAT1c: STAT3 reporter activation by STAT1 hits, confirmation, counter-screen for STAT1 activator project, U3A cells, luciferase, luminescence | AID 1316, 2008 | activation (% of control), % at 5.7 µM | IL-6; cells lack STAT1; 100 = IL-6 alone, no compound effect | shares compounds with STAT1 act | hit rate 46% among 1,200;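 active = activation above the solvent-only control well mean plus 3 SD, set per plate batch, cut at about 110% in these data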;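 note: higher means more STAT3 reporter activation so hits are non-selective activators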
# Numbers stand for hits; – = inactive; · = no result given. The list is not random: actives were taken first. Their share in the collection is about 4.9%.
SMILES,FLuc inh counter,STAT3 blocker,STAT3 act,STAT1 act,FLuc stim CS,STAT1 inh,STAT1 activ conf,NFkB act,STAT3 act STAT1c
COc1ccc(C(=O)NCCSc2ccccc2)cc1,–,–,–,157,–,–,193,–,112
Cc1ccc(NC(=O)c2ccccc2OCC(=O)c2ccccc2)cc1,–,–,–,–,–,–,·,·,·
Cc1ccc(C)c(-c2nn(-c3cc(N4CCN(CCO)CC4)ccc3[N+](=O)[O-])c(=O)c3ccccc23)c1,–,–,–,–,–,–,·,·,·
O=[N+]([O-])c1cccc(N/N=C/c2cccc(O)c2O)c1,–,–,–,–,–,–,·,·,·
O=C(c1ccc(-c2cccc(Cl)c2Cl)o1)N1CCOCC1,–,–,–,162,–,–,201,143,115
Cc1cc(C)n(-c2ccc(Cl)c(C(=O)Nc3cc(C(F)(F)F)ccc3Cl)n2)n1,–,–,–,–,–,–,·,·,·
Cc1ccc(Nc2ncnc3c2oc2ccccc23)cc1,–,–,–,171.2,–,–,231.3,154.9,116.6
CCc1ccc(/C=N/NC(=O)c2c[nH]c3ccccc23)s1,–,–,–,154,–,–,189,–,115
Cc1ccccc1CSc1nnc(C)c(=O)n1N,–,–,–,–,–,–,·,·,·
Cc1cc(C)nc(NC(=O)c2ccc([N+](=O)[O-])o2)n1,–,–,–,–,–,–,·,·,·
C=CCSc1nnc2c(n1)[nH]c1c(C)cccc12,–,–,–,154.2,–,–,176.0,–,–
Fc1ccc(-c2ncc3ccccn23)cc1,–,–,–,–,–,–,·,·,·
Cc1ccc(/C=C/C(=O)O)cc1S(=O)(=O)NC1CCS(=O)(=O)C1 (stereo not given),–,–,–,–,–,–,·,·,·
CNC(=S)Nc1ccc2nc(C)oc2c1,–,–,–,–,–,–,·,·,·
COc1ccccc1CN1CCNC(=O)C1CC(=O)NCCOc1cccnc1 (stereo not given),–,–,–,–,–,–,·,·,·
COc1ccc(C2CC(c3ccc4ccccc4c3)=NN2C(=O)COC(=O)C2CCC(=O)N2)cc1 (stereo not given),–,–,–,183,–,–,247,148,129
CCN(CC1CCCO1)C(=O)CCc1nnc(Cc2ccc3c(c2)OCO3)o1 (stereo not given),–,–,–,–,–,–,·,·,·
C/C(=N\NC(=O)c1cccc(F)c1)c1cccc(NC(=O)c2ccc(F)cc2)c1,–,–,–,–,–,–,·,·,·
O=C(CCCc1ccccc1)N1CCc2ccccc21,52,–,–,180,–,–,221,137,115
Cc1cccc(-n2ncc3c(NC4CCCCC4)ncnc32)c1,69.9,–,–,167.5,–,–,239.1,138.3,–
CCc1ccc(-c2cc(N)n(-c3ccccc3)n2)cc1,82,–,–,172,–,–,195,146,–
CN(C)CCNC(=S)Nc1ccc(Br)cc1,–,–,–,–,–,–,·,·,·
C=CCNc1nc(-c2ccc([N+](=O)[O-])cc2)cs1,–,–,–,151,–,–,194,136,–
O=C(COC(=O)c1ccccc1NC(=O)C1CC1)c1ccc2c(c1)OCCO2,72,–,–,159,–,–,170,–,–
Cc1csc(NC(=O)c2ccc(C)c([N+](=O)[O-])c2)n1,–,–,–,184,–,–,236,–,–
SMILES,FLuc inh counter,STAT3 blocker,STAT3 act,STAT1 act,FLuc stim CS,STAT1 inh,STAT1 activ conf,NFkB act,STAT3 act STAT1c
NC(=O)c1c(NC(=O)c2ccncc2)sc2c1CCCC2,–,–,–,–,–,–,·,·,·
CC(=O)Nc1ccc(N=Nc2ccccc2)cc1,–,–,–,152,–,–,188,–,–
CC(C(=O)NN)c1ccc([N+](=O)[O-])cc1 (stereo not given),–,–,–,–,–,–,·,·,·
COC(=O)c1sc(NC(=O)c2cc3c(s2)CCCC3)nc1C,–,–,–,155,–,–,202,–,111
CCOc1ccc(-n2c(=O)[nH]cc(C(=O)Nc3ccc(OC)c(OC)c3)c2=O)cc1,–,–,–,–,–,–,·,·,·
CCC(=O)Nc1ccc(-c2nnc(-c3ccccc3)o2)cc1,–,–,–,163,–,–,220,–,113
CCNC(=S)N1CCc2cc(OC)c(OC)cc2C1COc1ccccc1OC (stereo not given),–,–,–,–,–,–,·,·,·
CCSc1nnc2nc3[nH]c4c(C)cccc4c3nn12,–,–,–,151.0,–,–,148.6,–,123.3
Fc1ccc(-c2nc3ccccc3c3nc4ccccc4n23)cc1,–,–,–,–,–,–,·,·,·
O=C(OCC(=O)N1CCOCC1)c1ccccc1Cc1ccccc1,–,–,–,158.3,–,–,197.9,139.5,136.8
CC(C)(C)c1ccc(/C=C/C(=O)N2CCCCC2)cc1,–,–,–,169,–,–,166,149,128
CC(=O)Nc1nc2ccc(Br)cc2s1,–,–,–,174,–,–,205,141,112
CC(C)C(=O)N1CCN(c2ccc(NC(=O)c3ccc([N+](=O)[O-])o3)cc2Cl)CC1,–,–,–,153,–,–,–,–,111
Cc1occc1C(=O)Nc1cc(C(C)(C)C)on1,–,–,–,151.5,–,–,191.2,–,122.5
N#CC(=C1CCCC1)c1nc(-c2ccccc2)cs1,54.2,–,–,166.2,–,–,215.5,154.1,122.5
COc1cc(/C=C/C(=O)OCC(=O)NC(=O)NC23CC4CC(CC(C4)C2)C3)ccc1OCC#N,–,–,–,–,–,–,·,·,·
Cn1cc(Cl)c(C(=O)Nc2nc3ccc(Cl)cc3s2)n1,–,–,–,151,–,–,171,138,–
COc1ccc([N+](=O)[O-])cc1N(CC(=O)N1CCOCC1)S(C)(=O)=O,–,–,–,–,–,–,·,·,·
O=C(Nc1ccc(-c2noc(-c3cccs3)n2)cc1)c1cccnc1,–,–,–,157,–,–,197,136,–
C=CCn1c(C)cc(C(=O)COC(=O)COc2ccccc2C#N)c1C,–,–,–,–,–,–,·,·,·
